Laboratory results from ChEMBL document CHEMBL4311965, “Antimicrobial activity of amphipathic α,α-disubstituted β-amino amide derivatives against ESBL - CARBA producing multi-resistant bacteria; effect of halogenation, lipophilicity and cationic character” (Eur J Med Chem, 2019).
Values after ≈ are worked out from the molar mass of the structure shown.

How the values were obtained:
Enterococcus faecium [1] = test: Antibacterial activity against multidrug-resistant Enterococcus faecium 50673722 cultured in BHIB medium assessed as reduction in bacterial growth incubated for 24 hrs by microdilution susceptibility test; type: functional; conditions: Enterococcus faecium, 50673722, 24 h
In short: (§1)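 Enterococci grown in Brain Heart Infusion broth, otherwise broth microdilution per CLSI M07-A9 (modified). Concentrated DMSO stocks kept at r.t. and diluted in double-distilled water, final DMSO <1%. Inoculum 1–1.2 x 10⁶ cells/mL mixed 1:1 with compound. 37 °C, 24 h, four parallels. OD₆₀₀ read-out, lowest concentration with no growth.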

Klebsiella pneumoniae = test: Antibacterial activity against multidrug-resistant Klebsiella pneumoniae 50625602 producing oxcillinase-245 cultured in MHB medium assessed as reduction in bacterial growth incubated for 24 hrs by microdilution susceptibility test; type: functional; conditions: Klebsiella pneumoniae, 50625602, 24 h
In short: (§2)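 Broth microdilution per CLSI M07-A9 (modified). Working solutions made from concentrated DMSO stocks kept at r.t., diluted in double-distilled water, final DMSO <1%. Inoculum 1–1.2 x 10⁶ cells/mL in Mueller-Hinton broth, mixed 1:1 with compound. 37 °C, 24 h, four parallels. Read as OD₆₀₀. Where precipitation left residual OD, the point of major OD decrease was taken as the inhibitory concentration.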

Acinetobacter baumannii [2] = test: Antibacterial activity against multidrug-resistant Acinetobacter baumannii K55-13 producing oxcillinase-24 cultured in MHB medium assessed as reduction in bacterial growth incubated for 24 hrs by microdilution susceptibility test; type: functional; conditions: K55-13, 24 h; in short: as §2
Escherichia coli [3] = test: Antibacterial activity against Escherichia coli ATCC 25922 cultured in MHB medium assessed as no bacterial growth incubated at 37 degC for 24 hrs by microdilution susceptibility test; type: functional; conditions: ATCC 25922, 24 h
In short: (§3)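 Broth microdilution per CLSI M07-A9 with modifications. Inoculum about 2.5–3 x 10⁴ cells/mL in Mueller-Hinton broth, mixed 1:1 with test derivative. DMSO stocks diluted in double-distilled water, final DMSO <1%. Incubation 24 h at 37 °C (20 °C for C. glutamicum). Growth and sterility controls included; oxytetracycline reference.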

Enterococcus faecium [4] = test: Antibacterial activity against multidrug-resistant Enterococcus faecium 50901530 cultured in BHIB medium assessed as reduction in bacterial growth incubated for 24 hrs by microdilution susceptibility test; type: functional; conditions: Enterococcus faecium, 50901530, 24 h; in short: as §1
Erythrocyte = test: Hemolytic activity against human RBC incubated for 1 hr; type: cell-based
In short: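 Heparinized human blood washed three times in warm PBS and set to 10% hct. Erythrocytes at 1% v/v final, with compound in PBS (DMSO <1%), shaken 1 h at 37 °C and then centrifuged. Supernatant absorbance read at 405 and 545 nm after PBS background subtraction. Haemolysis taken relative to 1% Triton X-100. Three independent replicates, EC50 averaged.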

Pseudomonas aeruginosa [5] = test: Antibacterial activity against Pseudomonas aeruginosa PA01 DSM 19880 (ATCC 15692) cultured in MHB medium assessed as no bacterial growth incubated at 37 degC for 24 hrs by microdilution susceptibility test; type: functional; conditions: PAO1 DSM 19880 (ATCC 15692); in short: as §3
Staphylococcus aureus [6] = test: Antibacterial activity against multidrug-resistant Staphylococcus aureus NCTC 10442 cultured in MHB medium assessed as reduction in bacterial growth incubated for 24 hrs by microdilution susceptibility test; type: functional; conditions: NCTC 10442, 24 h; in short: as §2
[7] = system: Corynebacterium glutamicum; test: Antibacterial activity against Corynebacterium glutamicum ATCC 13032 cultured in MHB medium assessed as no bacterial growth incubated at 20 degC for 24 hrs by microdilution susceptibility test; type: functional; conditions: ATCC 13032, 24 h; in short: as §3
[8] = Selectivity index, ratio of EC50 for hemolytic activity against human RBC to MIC for antibacterial activity against Escherichia coli ATCC 25922; type: toxicity; conditions: human red blood cells (RBC)
In short: (§4)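 Selectivity index is the RBC haemolysis EC50 divided by the MIC against the E. coli or S. aureus reference strain.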

Escherichia coli [9] = test: Antibacterial activity against multidrug-resistant Escherichia coli 50739822 producing New Delhi metallo-beta-lactamase-1 cultured in MHB medium assessed as reduction in bacterial growth incubated for 24 hrs by microdilution susceptibility test; type: functional; conditions: Escherichia coli, 50739822, 24 h; in short: as §2
[10] = Selectivity index, ratio of EC50 for hemolytic activity against human RBC to MIC for antibacterial activity against Staphylococcus aureus ATCC 9144; type: toxicity; conditions: human red blood cells (RBC); in short: as §4
Pseudomonas aeruginosa [11] = test: Antibacterial activity against multidrug-resistant Pseudomonas aeruginosa K34-73 producing Verona integron encoded metallo beta-lactamse-4 cultured in MHB medium assessed as reduction in bacterial growth incubated for 24 hrs by microdilution susceptibility test; type: functional; conditions: K34-73, 24 h; in short: as §2
Enterococcus faecium [12] = test: Antibacterial activity against multidrug-resistant Enterococcus faecium TUH50-22 cultured in BHIB medium assessed as reduction in bacterial growth incubated for 24 hrs by microdilution susceptibility test; type: functional; conditions: TUH50-22, 24 h; in short: as §1
Enterococcus faecium [13] = test: Antibacterial activity against multidrug-resistant Enterococcus faecium K36-18 cultured in BHIB medium assessed as reduction in bacterial growth incubated for 24 hrs by microdilution susceptibility test; type: functional; conditions: K36-18, 24 h; in short: as §1
Escherichia coli [14] = test: Antibacterial activity against multidrug-resistant Escherichia coli 50579417 producing oxcillinase-48 cultured in MHB medium assessed as reduction in bacterial growth incubated for 24 hrs by microdilution susceptibility test; type: functional; conditions: Escherichia coli, 50579417, 24 h; in short: as §2
Escherichia coli [15] = test: Antibacterial activity against multidrug-resistant Escherichia coli 50639799 producing Verona integron encoded metallo beta-lactamse-29 cultured in MHB medium assessed as reduction in bacterial growth incubated for 24 hrs by microdilution susceptibility test; type: functional; conditions: Escherichia coli, 50639799, 24 h; in short: as §2
Acinetobacter baumannii [16] = test: Antibacterial activity against multidrug-resistant Acinetobacter baumannii K12-21 producing oxcillinase-58 cultured in MHB medium assessed as reduction in bacterial growth incubated for 24 hrs by microdilution susceptibility test; type: functional; conditions: K12-21, 24 h; in short: as §2
Enterococcus faecium [17] = test: Antibacterial activity against multidrug-resistant Enterococcus faecium 50758899 cultured in BHIB medium assessed as reduction in bacterial growth incubated for 24 hrs by microdilution susceptibility test; type: functional; conditions: Enterococcus faecium, 50758899, 24 h; in short: as §1
Acinetobacter baumannii [18] = test: Antibacterial activity against multidrug-resistant Acinetobacter baumannii K63-58 producing oxcillinase-23 cultured in MHB medium assessed as reduction in bacterial growth incubated for 24 hrs by microdilution susceptibility test; type: functional; conditions: K63-58, 24 h; in short: as §2
Staphylococcus aureus [19] = test: Antibacterial activity against multidrug-resistant Staphylococcus aureus IHT 99040 cultured in MHB medium assessed as reduction in bacterial growth incubated for 24 hrs by microdilution susceptibility test; type: functional; conditions: IHT 99040, 24 h; in short: as §2
Pseudomonas aeruginosa [20] = test: Antibacterial activity against multidrug-resistant Pseudomonas aeruginosa K44-24 producing imipenem-type carbapenemase-14 cultured in MHB medium assessed as reduction in bacterial growth incubated for 24 hrs by microdilution susceptibility test; type: functional; conditions: K44-24, 24 h; in short: as §2
Pseudomonas aeruginosa [21] = test: Antibacterial activity against multidrug-resistant Pseudomonas aeruginosa K34-7 producing Verona integron encoded metallo beta-lactamse-2 cultured in MHB medium assessed as reduction in bacterial growth incubated for 24 hrs by microdilution susceptibility test; type: functional; conditions: K34-7, 24 h; in short: as §2
Pseudomonas aeruginosa [22] = test: Antibacterial activity against multidrug-resistant Pseudomonas aeruginosa 50692172 producing New Delhi metallo-beta-lactamase-1 cultured in MHB medium assessed as reduction in bacterial growth incubated for 24 hrs by microdilution susceptibility test; type: functional; conditions: Pseudomonas aeruginosa, 50692172, 24 h; in short: as §2

Row | SMILES | MIC (Enterococcus faecium [1]) [µg/mL] | MIC (Klebsiella pneumoniae) [µg/mL] | MIC (Acinetobacter baumannii [2]) [µg/mL] | MIC (Escherichia coli [3]) [µg/mL] | MIC (Enterococcus faecium [4]) [µg/mL] | EC50 (Erythrocyte) [µg/mL] | MIC (Pseudomonas aeruginosa [5]) [µg/mL] | MIC (Staphylococcus aureus [6]) [µg/mL] | MIC [7] [µg/mL] | selectivity ratio [8] | MIC (Escherichia coli [9]) [µg/mL] | selectivity ratio [10] | MIC (Pseudomonas aeruginosa [11]) [µg/mL] | MIC (Enterococcus faecium [12]) [µg/mL] | MIC (Enterococcus faecium [13]) [µg/mL] | MIC (Escherichia coli [14]) [µg/mL] | MIC (Escherichia coli [15]) [µg/mL] | MIC (Acinetobacter baumannii [16]) [µg/mL] | MIC (Enterococcus faecium [17]) [µg/mL] | MIC (Acinetobacter baumannii [18]) [µg/mL] | other results
1 | NCCNCC(CN)(Cc1ccc(F)c2ccccc12)Cc1ccc(F)c2ccccc12 | 4 (≈ 9.23 µM) | 8 (≈ 18.5 µM) | 16 (≈ 36.9 µM) | 4 (≈ 9.23 µM) | 4 (≈ 9.23 µM) | 27 (≈ 62.3 µM) | 4 (≈ 9.23 µM) | 4 (≈ 9.23 µM) | 1 (≈ 2.31 µM) | 7 | 4 (≈ 9.23 µM) | 14 | 16 (≈ 36.9 µM) | 4 (≈ 9.23 µM) | 4 (≈ 9.23 µM) | 8 (≈ 18.5 µM) | 8 (≈ 18.5 µM) | 8 (≈ 18.5 µM) | 4 (≈ 9.23 µM) | 8 (≈ 18.5 µM) | MIC (Staphylococcus aureus [19]): 8 µg/mL (≈ 18.5 µM); MIC (Pseudomonas aeruginosa [20]): 16 µg/mL (≈ 36.9 µM); MIC (Pseudomonas aeruginosa [21]): 16 µg/mL (≈ 36.9 µM); MIC (Pseudomonas aeruginosa [22]): 16 µg/mL (≈ 36.9 µM)
2 | NCCNC(=O)C(CN)(Cc1cc(C(F)(F)F)cc(C(F)(F)F)c1)Cc1cc(C(F)(F)F)cc(C(F)(F)F)c1 | 8 (≈ 13.7 µM) | 16 (≈ 27.4 µM) | 16 (≈ 27.4 µM) | 4 (≈ 6.86 µM) | 4 (≈ 6.86 µM) | 48 (≈ 82.3 µM) | 4 (≈ 6.86 µM) | 16 (≈ 27.4 µM) | 1 (≈ 1.71 µM) | 12 | 16 (≈ 27.4 µM) | 12 | 32 (≈ 54.8 µM) | 8 (≈ 13.7 µM) | 8 (≈ 13.7 µM) | 16 (≈ 27.4 µM) | 16 (≈ 27.4 µM) | 8 (≈ 13.7 µM) | 4 (≈ 6.86 µM) | 8 (≈ 13.7 µM) | MIC (Staphylococcus aureus [19]): 8 µg/mL (≈ 13.7 µM); MIC (Pseudomonas aeruginosa [20]): > 32 µg/mL; MIC (Pseudomonas aeruginosa [21]): > 32 µg/mL; MIC (Pseudomonas aeruginosa [22]): 32 µg/mL (≈ 54.8 µM)
3 | NCCNC(=O)C(CN)(Cc1cc(Br)cc(Br)c1)Cc1cc(Br)cc(Br)c1 | 8 (≈ 12.8 µM) | 8 (≈ 12.8 µM) | 16 (≈ 25.5 µM) | 4 (≈ 6.38 µM) | 8 (≈ 12.8 µM) | 58 (≈ 92.5 µM) | 4 (≈ 6.38 µM) | 8 (≈ 12.8 µM) | 2 (≈ 3.19 µM) | 15 | 8 (≈ 12.8 µM) | 29 | 32 (≈ 51 µM) | 8 (≈ 12.8 µM) | 8 (≈ 12.8 µM) | 8 (≈ 12.8 µM) | 16 (≈ 25.5 µM) | 32 (≈ 51 µM) | 8 (≈ 12.8 µM) | 32 (≈ 51 µM) | MIC (Staphylococcus aureus [19]): 16 µg/mL (≈ 25.5 µM); MIC (Pseudomonas aeruginosa [20]): 32 µg/mL (≈ 51 µM); MIC (Pseudomonas aeruginosa [21]): > 32 µg/mL; MIC (Pseudomonas aeruginosa [22]): > 32 µg/mL
4 | NCCNCC(CN)(Cc1ccccc1Br)Cc1ccccc1Br | 16 (≈ 35.1 µM) | 16 (≈ 35.1 µM) | 16 (≈ 35.1 µM) | 16 (≈ 35.1 µM) | 16 (≈ 35.1 µM) | 209 (≈ 459 µM) | 16 (≈ 35.1 µM) | 16 (≈ 35.1 µM) | 2 (≈ 4.39 µM) | 13 | 16 (≈ 35.1 µM) | 13 | 32 (≈ 70.3 µM) | 16 (≈ 35.1 µM) | 16 (≈ 35.1 µM) | 16 (≈ 35.1 µM) | 16 (≈ 35.1 µM) | 16 (≈ 35.1 µM) | 16 (≈ 35.1 µM) | 16 (≈ 35.1 µM) | MIC (Staphylococcus aureus [19]): 8 µg/mL (≈ 17.6 µM); MIC (Pseudomonas aeruginosa [20]): 32 µg/mL (≈ 70.3 µM); MIC (Pseudomonas aeruginosa [21]): 32 µg/mL (≈ 70.3 µM); MIC (Pseudomonas aeruginosa [22]): 32 µg/mL (≈ 70.3 µM)
